Hits are enriched below; roughly 4.1% of the tested compounds scored in any of these assays.
APP 5'UTR act: activates APP 5'UTR luciferase reporter; SH-SY5Y APP 5'UTR luciferase reporter, luminescence; zero percent = DMSO vehicle wells; 190,000 compounds, 1% hits; activation, % at 2 µM; AID 1276;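 active means activation above a set limit, based on mean plus 3 SD of controls, cut at about 140% in these data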
STAT1 act: STAT1 signaling activation. activation (% of control), % at 5.5 µM. NIH 3T3 STAT1-luciferase reporter, IFN-gamma, luminescence; 100% = IFN-gamma alone, no compound. 200,000 compounds, 2.6% hits. AID 932;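 active means activation above the screen-wide mean activation plus 3 SD, cut at about 130% in these data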;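 further: raw ratio to IFN-gamma control signal so 100% means no change and 0% no light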
FLuc act counter: affects firefly luciferase, flagging false hits in luciferase stimulation screens; ATPlite luciferase biochemical, luminescence, 10 min; 0 = ATP-free wells, 1 = DMSO control; AID 1027; activation factor at 10 µM; P08659; 200,000 tested, under 10 active;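 active means luciferase activation factor, scaled between plate controls, of at least 2 with compound at 10 µM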
Target sequence (P08659 whole entry, looked up): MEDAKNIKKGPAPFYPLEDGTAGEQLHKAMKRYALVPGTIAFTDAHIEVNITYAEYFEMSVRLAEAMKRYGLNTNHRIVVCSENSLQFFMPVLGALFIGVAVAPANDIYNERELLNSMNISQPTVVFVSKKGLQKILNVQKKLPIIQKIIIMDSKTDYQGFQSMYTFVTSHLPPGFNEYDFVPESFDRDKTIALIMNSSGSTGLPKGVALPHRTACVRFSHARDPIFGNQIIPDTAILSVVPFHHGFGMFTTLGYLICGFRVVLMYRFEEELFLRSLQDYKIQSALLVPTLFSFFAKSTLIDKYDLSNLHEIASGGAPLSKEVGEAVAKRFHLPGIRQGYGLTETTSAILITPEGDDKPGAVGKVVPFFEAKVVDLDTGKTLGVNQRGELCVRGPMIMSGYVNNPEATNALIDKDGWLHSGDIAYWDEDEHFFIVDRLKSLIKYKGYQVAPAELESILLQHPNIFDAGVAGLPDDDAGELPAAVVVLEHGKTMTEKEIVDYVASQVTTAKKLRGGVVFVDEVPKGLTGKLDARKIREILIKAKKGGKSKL
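Material: Luciferase/luciferin reagent mix | Doses: Test compounds dosed from 2 mM stocks in 100% DMSO | Timing: 10 min incubation after luciferase reagent addition, room temperature | Measured by: Luminescence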
FLuc inhib CS: Photinus pyralis luciferase inhibition counter-screen | P08659 | 200,000 compounds, 1.5% hits | inhibition, % at 10 µM | ATPLite firefly luciferase biochemical luminescence, 10 min;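 active means inhibition above about 50% when tested at 10 µM, limit read from the data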
NF-kB expr up: compounds increasing NF-kB expression in human neuronal cells. NF-kB reporter expression; stronger effect = higher value. fold change at 12.5 µM. 190,000 compounds, 1.6% hits. AID 1239; in the data active means fold change above about 3.3
Starred values were filed as active, the others as inactive.

Screening O=C(Nc1nc(-c2ccc3c(c2)OCCO3)cs1)c1ccc(S(=O)(=O)N2CCCCC2)cc1 returned APP 5'UTR act -16, STAT1 act 92, FLuc act counter 1, FLuc inhib CS -2 and NF-kB expr up 0.57.
Screening Cc1ccc(C(=O)NC(=S)NCC2CCCO2)cc1 (stereo not drawn) returned APP 5'UTR act 31, STAT1 act 129*, FLuc act counter 1, FLuc inhib CS -1 and NF-kB expr up 2.5.
`c1csc(-c2nnc(-c3ccc(N4CCOCC4)cc3)o2)c1` gave APP 5'UTR act 122, STAT1 act 114, FLuc act counter 0.3, FLuc inhib CS 71* and NF-kB expr up 3.4*.
Screening O=C(/C=C/Nc1cccc([N+](=O)[O-])c1)c1ccco1 returned APP 5'UTR act 43 and STAT1 act 128.
COc1cc(C=O)ccc1OCCCOc1ccccc1C(=O)O was read as APP 5'UTR act 127, STAT1 act 148*, FLuc act counter 1, FLuc inhib CS -1 and NF-kB expr up 1.5.
`CC(C)(C)C(=O)Nc1ccccc1C(=O)OCC(=O)c1ccc2c(c1)OCCO2` gave APP 5'UTR act 24, STAT1 act 97, FLuc act counter 0.8, FLuc inhib CS 22 and NF-kB expr up 0.67.
CC(C)=CC(=O)OCC(=O)NC(=O)NC(C)(C)C was read as APP 5'UTR act 11, STAT1 act 100, FLuc act counter 1, FLuc inhib CS -2 and NF-kB expr up 0.99.
For CCOc1ccc(C(=O)Nc2nnn(CC)n2)cc1 the results were APP 5'UTR act 64, STAT1 act 116, FLuc act counter 0.4, FLuc inhib CS 60* and NF-kB expr up 2.1.
For Cc1c(Cc2ccc3c(c2)OCO3)sc(NC(=O)c2ccccc2)c1C(N)=O the results were APP 5'UTR act -2, STAT1 act 100, FLuc act counter 1, FLuc inhib CS -2 and NF-kB expr up 1.1.
Screening Cc1scc(C(=O)N/N=C/c2ccco2)c1C returned APP 5'UTR act 72, STAT1 act 118, FLuc act counter 0.5, FLuc inhib CS 54* and NF-kB expr up 2.2.
Screening Cn1c(SCC(=O)c2ccccc2)nnc1-c1ccc(O)cc1 returned APP 5'UTR act 68, STAT1 act 129*, FLuc act counter 0.9, FLuc inhib CS 6 and NF-kB expr up 2.2.
Screening Cc1cc(C(=O)OCC(=O)Nc2cc(S(=O)(=O)N(C)C)ccc2C)c2ccccc2n1 returned APP 5'UTR act 5, STAT1 act 88, FLuc act counter 1, FLuc inhib CS -1 and NF-kB expr up 0.78.
Cc1cccc(NC(=O)c2ccc(S(=O)(=O)N(C)C)cc2)n1 was read as APP 5'UTR act 11, STAT1 act 108, FLuc act counter 1, FLuc inhib CS 4 and NF-kB expr up 1.3.
Nc1nc2ccccc2n1C(=O)c1ccc(F)cc1 was read as APP 5'UTR act 188*, STAT1 act 81, FLuc act counter 0.1, FLuc inhib CS 91* and NF-kB expr up 3.2.
O=S(=O)(Nc1ccc(-c2cn3ccsc3n2)cc1)c1ccc2c(c1)OCCO2 was read as APP 5'UTR act 14, STAT1 act 101, FLuc act counter 0.9, FLuc inhib CS 9 and NF-kB expr up 1.8.
Screening CCc1cc2cc(C)ccc2nc1SCC(=O)Nc1cc(C)on1 returned APP 5'UTR act 6, STAT1 act 103, FLuc act counter 1, FLuc inhib CS -1 and NF-kB expr up 3.3*.
Screening Cc1cc(C)c(NC(=S)NC(=O)c2ccc(-c3ccccc3)cc2)c(C)c1 returned APP 5'UTR act -1, STAT1 act 94, FLuc act counter 1.1, FLuc inhib CS -5 and NF-kB expr up 0.7.
For CC1CCc2nc(NC(=O)C3CC3)sc2C1 (stereo not drawn) the results were APP 5'UTR act 21, STAT1 act 120, FLuc act counter 0.8, FLuc inhib CS 15 and NF-kB expr up 1.9.
C=CCSc1ncc(-c2ccccc2)cn1 was read as APP 5'UTR act 19, STAT1 act 136*, FLuc act counter 0.9, FLuc inhib CS 8 and NF-kB expr up 2.2.
`CCOC(=O)c1c(C)n(C)c2ccc(OCC(O)Cn3nc(C)c(Br)c3C)cc12` (stereo not drawn) gave APP 5'UTR act -14, STAT1 act 104, FLuc act counter 1.1, FLuc inhib CS -7 and NF-kB expr up 1.3.
`Cc1nn(-c2ccccc2)c(Cl)c1/C=N/NC(=O)OC(C)(C)C` gave APP 5'UTR act 65, STAT1 act 139*, FLuc act counter 0.9, FLuc inhib CS 10 and NF-kB expr up 0.83.
